Hits are enriched below; roughly 1.8% of the tested compounds scored in any of these assays.
Gli-Sufu block: antagonists of Gli-Sufu signaling; Sufu-KO-LIGHT fibroblasts, Gli luciferase reporter luminescence; inhibition, % at 5 µM; 340,000 compounds, 0.74% hits; AID 588413;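 active means inhibition above about 55%, limit read from the data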;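 further: 0% = DMSO-treated cells and 100% = wells with medium but no cells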
697 NFkB inh: lowers PMA/ionomycin-induced NF-kB signal in 697 B cells. inhibition, % at 4 µM. 697 B-cell NF-kB luciferase reporter, 16 h. 330,000 compounds, 0.33% hits. AID 435022; in the data active means inhibition above about 35%
NR2E3 ag-1: NR2E3 (human) agonism. GST-NR2E3/biotin-RetCOR TR-FRET, 1536-well. inhibition of corepressor binding, % at 4.78 µM. 320,000 compounds, 0.12% hits. AID 2300;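 active means percent inhibition above the cutoff of mean plus 3 SD of all tested compounds, set per screening campaign, cut at about 20% in these data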;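 further: 0% = DMSO wells and 100% = biotin wells as full block of FRET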
Target sequence (Q9Y5X4 whole entry, looked up): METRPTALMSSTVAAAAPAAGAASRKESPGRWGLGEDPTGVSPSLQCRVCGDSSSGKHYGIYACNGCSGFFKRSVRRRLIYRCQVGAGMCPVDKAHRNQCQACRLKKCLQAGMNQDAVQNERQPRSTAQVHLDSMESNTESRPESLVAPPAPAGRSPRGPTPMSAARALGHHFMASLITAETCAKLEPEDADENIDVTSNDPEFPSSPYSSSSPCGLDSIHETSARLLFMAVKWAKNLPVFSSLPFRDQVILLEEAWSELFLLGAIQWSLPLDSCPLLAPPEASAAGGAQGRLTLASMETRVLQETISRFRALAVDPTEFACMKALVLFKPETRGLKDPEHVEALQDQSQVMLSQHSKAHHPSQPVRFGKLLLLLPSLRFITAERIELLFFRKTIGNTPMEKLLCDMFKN
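Format: 1536-well format; test system: GST-NR2E3 and biotin-RetCOR proteins; read-out basis: percent inhibition of TR-FRET ratio; timing: 5 h incubation at 4 °C; detection: time-resolved FRET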
GalR3 antagonist: human GalR3 antagonism | O60755 | HEK293 GalR3-CNG cAMP membrane potential fluorescence; galR3 body fused to GalR1 C-terminus | inhibition, % at 3 µM | 360,000 compounds, 0.44% hits | AID 651719;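 active means inhibition above the screen-wide average plus 3 SD, cut at about 13% in these data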;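 further: forskolin and galanin both at EC90 stimulate the cells; cAMP rise reported by CNG channel membrane potential dye signal; 0% = forskolin plus galanin with DMSO and 100% = forskolin alone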
Target sequence (O60755 1-299 limits assumed): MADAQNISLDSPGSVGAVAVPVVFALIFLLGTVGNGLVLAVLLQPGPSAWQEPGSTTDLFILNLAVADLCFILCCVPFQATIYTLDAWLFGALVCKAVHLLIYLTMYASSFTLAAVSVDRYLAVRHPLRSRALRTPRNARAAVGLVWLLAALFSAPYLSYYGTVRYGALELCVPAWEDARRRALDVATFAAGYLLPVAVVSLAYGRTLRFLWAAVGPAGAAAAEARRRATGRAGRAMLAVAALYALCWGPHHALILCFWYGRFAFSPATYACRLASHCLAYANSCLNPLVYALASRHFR
NR2E3 ag-2: activates human NR2E3 receptor; inhibition of corepressor binding, % at 3.98 µM; 360,000 compounds, 0.35% hits; CHO-S Gal4-NCOR/VP16-NR2E3 two-hybrid, luciferase; AID 602229;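 active means inhibition above the mean of all tested compounds plus 3 SD, cut at about 70% in these data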;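 further: 0% = DMSO with NR2E3 transfected cells and 100% = cells lacking NR2E3 construct; higher means lower luciferase signal from less NR2E3 corepressor binding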
Jurkat NFkB inh: inhibitors of the PMA/ionomycin-induced NF-kB reporter in Jurkat cells. 330,000 compounds, 0.53% hits. PMA/ionomycin-induced NF-kB luciferase reporter, luminescence. inhibition, % at 4 µM; in the data active means inhibition above about 50%
Gli antag conf: Gli-SUFU antagonism confirmation, single concentration. shares compounds with Gli-Sufu block. Sufu-KO-LIGHT cells, Gli luciferase reporter, luminescence. inhibition, % at 5 µM. 2,500 compounds, 40% hits;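 active means mean inhibition at 5 µM reaching about 45%, limit read from the data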;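 further: plate controls were DMSO-treated cells for no effect and wells lacking cells for full effect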
Gli cytotox: counter-screen for Gli-SUFU antagonists: cytotoxicity; shares compounds with Gli-Sufu block; Sufu-KO-LIGHT cells cytotoxicity, ATP luminescence; cytotoxicity, % at 5 µM; 2,500 compounds, 32% hits; AID 651994;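 active means mean cytotoxicity at 5 µM above about 25%, limit read from the data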;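 further: cells exposed to compound overnight for roughly 16 to 18 hours; plate controls were DMSO wells with cells for no effect and medium without cells for full effect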
Wnt3a cs: counter-screen for Gli-SUFU antagonists: Wnt3a reporter inhibition. Wnt-LIGHT cells, Wnt3a-driven luciferase reporter, luminescence. AID 651995. inhibition, % at 6.25 µM. shares compounds with Gli-Sufu block. 2,500 compounds, 20% hits;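 active means mean inhibition above about 25%, limit read from the data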
NR2E3 ag confirm: NR2E3 agonism confirmed in two-hybrid assay. shares compounds with NR2E3 ag-2. 2,300 compounds, 51% hits. CHO-S mammalian two-hybrid NR2E3-NCOR, luciferase luminescence. inhibition, % at 3.98 µM. AID 624378;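 active means average inhibition above a cutoff equal to the mean inhibition of all tested compounds plus one SD, cut at about 70% in these data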;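 further: 0% = DMSO in NR2E3 cells and 100% = DMSO in cells lacking NR2E3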
GAL4-VP16 luc: GAL4-VP16 reporter inhibition in NR2E3 agonist counterscreen; CHO-S GAL4-VP16 luciferase reporter, luminescence; 2,300 compounds, 29% hits; shares compounds with NR2E3 ag-2; AID 624379; inhibition, % at 3.98 µM;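 active means mean inhibition above a cutoff equal to the average over all tested compounds plus one standard deviation, cut at about 70% in these data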;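 further: luciferase from a UAS reporter driven by GAL4-VP16 transactivation; 0% = DMSO with VP16-transfected cells and 100% = DMSO with cells lacking VP16; higher means less reporter light so more repression of VP16 activity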
The depositor's hits bear a star; nt = no result shown.

SMILES | Gli-Sufu block | 697 NFkB inh | NR2E3 ag-1 | GalR3 antagonist | NR2E3 ag-2 | Jurkat NFkB inh | Gli antag conf | Gli cytotox | Wnt3a cs | NR2E3 ag confirm | GAL4-VP16 luc
CCOC(=O)C1CCCN(C2CCN(Cc3nc(Cc4ccccc4)no3)CC2)C1 (stereo not drawn) | 50 | 29 | 0 | -3 | 1 | 6 | 23 | 10 | -29 | nt | nt
CCCCS(=O)(=O)N1CCCc2nc(-c3ccccc3)ccc21 | nt | nt | nt | -6 | nt | nt | nt | nt | nt | nt | nt
COC(=O)c1c(NC(=O)c2ccccc2OC)sc(C(=O)N2CCOCC2)c1C | 3 | 16 | 4 | -10 | 9 | 10 | nt | nt | nt | nt | nt
COc1ccc(CC2C(=O)NC(C)C(=O)N(C)C3Cc4ccc(cc4)Oc4cc(ccc4O)CC(C(=O)NC(C)C(=O)NC(C)C(=O)N2C)N(C)C3=O)cc1 (stereo not drawn) | 91* | nt | nt | 1 | 103* | nt | 96* | 90* | 104* | 99* | 96*
Cc1ccsc1C(=O)N(C)CC(=O)N(CC(C)C)c1c(N)n(CC(C)C)c(=O)[nH]c1=O | -12 | 10 | -2 | -3 | 10 | 2 | nt | nt | nt | nt | nt
S=C1NCCc2ccc(Cl)cc2C1c1ccccc1 (stereo not drawn) | 1 | -42 | 3 | -8 | 61 | 0 | nt | nt | nt | 43 | 21
O=C(CCN1C(=O)/C(=C\c2cccs2)SC1=S)NC1=NCCS1 | 16 | -3 | 2 | -6 | 2 | 13 | nt | nt | nt | nt | nt
O=C(CSc1cccc[n+]1[O-])CSc1cccc[n+]1[O-] | 56* | 0 | 0 | -1 | 69 | -15 | 15 | 10 | 1 | -4 | -8
COc1cccc2oc3cc(C#Cc4ccccn4)ccc3c(=O)c12 | -58 | -106 | 1 | -3 | nt | -96 | nt | nt | nt | nt | nt
C[C@@H]1CN([C@@H](C)CO)C(=O)CCCn2cc(nn2)CO[C@H]1CN(C)C(=O)Nc1ccc(N2CCN(C)CC2)cc1 | nt | nt | nt | -5 | nt | nt | nt | nt | nt | nt | nt
CCC(C(=O)NCCC(C)C)n1ccc2cc(S(=O)(=O)N3CCCCC3)ccc21 (stereo not drawn) | 67* | -35 | -1 | nt | 60 | 17 | 45 | 23 | -9 | 49 | 47
COc1ccc(CN(C)Cc2nc(Cc3cccc(F)c3)no2)c2cccnc12 | 63* | -38 | 3 | -2 | 80* | 30 | 54* | 18 | 27* | 92* | 81*
CCN(CC)C(=O)c1oc2ccc(S(=O)(=O)N3CC(C)CC(C)C3)cc2c1C (stereo not drawn) | 63* | -9 | 3 | -9 | 93* | 32 | 62* | 23 | 44* | 91* | 72*
CCc1ccc(-c2nc(CSCC(=O)NCc3ccco3)c(C)o2)cc1 | 84* | nt | nt | -2 | 101* | nt | 88* | -2 | 46* | 96* | 96*
O=C(N[C@@H](Cc1cccnc1)C(=O)N1CCC[C@H]1C(=O)NCc1ccccc1)c1ccc(Cl)c(Cl)c1 | nt | nt | nt | -6 | nt | nt | nt | nt | nt | nt | nt
COc1ccccc1CNc1nc(NCc2ccccc2)nc2ccsc12 | nt | nt | nt | -6 | 62 | nt | nt | nt | nt | 52 | 49
COc1ccc(CNC(=O)CN2C(=O)NC3(CCCc4sccc43)C2=O)cc1OC (stereo not drawn) | -9 | 0 | 1 | -3 | -10 | -8 | nt | nt | nt | nt | nt
COC(=O)c1sc(N)c(C(=O)OC)c1CSc1nnc(-c2ccccc2Cl)n1C | 3 | 28 | 0 | -7 | -2 | 13 | nt | nt | nt | nt | nt
CCOc1ccc(/C=C/C2=NNC(=O)CC2)cc1 | nt | -50 | -6 | 1 | -55 | -81 | nt | nt | nt | nt | nt
CC(=NNc1nc2ccccc2s1)c1ccncn1 | 52 | nt | nt | -3 | 63 | nt | 71* | 42* | 21 | -208 | -203
Cc1cc(C(=O)CSc2nnc3ccccn23)c(C)n1-c1ccccc1 | 54 | -25 | -1 | 8 | 62 | 17 | 65* | 40* | 96* | 98* | -74
Cc1nc2sccn2c1-c1csc(NCc2ccccc2)n1 | 56* | -41 | 1 | -8 | 62 | 19 | 50* | 22 | 16 | 86* | 71*
Cc1ccc(C#N)c(SCc2nnc(-c3ccc(Cl)cc3)o2)n1 | 75* | -195 | -1 | 0 | 72* | 17 | 88* | 60* | 99* | 77* | 38
COC(=O)c1sc(NC(=O)c2cc(-c3ccccc3)nc3ccccc23)c(C#N)c1C | 69* | 21 | -1 | 7 | 49 | -6 | 82* | 31* | 62* | 54 | 63
Cc1ccc2c(c1)nnn2C1CCN(S(=O)(=O)c2ccc(C(=O)N3C(C)CCCC3C)cc2)CC1 (stereo not drawn) | 67* | -52 | -1 | -2 | 71* | 15 | 69* | 30* | 18 | 89* | 71*
Cc1cccc(-n2ncc3c2CCCC3NC(=O)Cc2c(C)noc2C)c1C (stereo not drawn) | 59* | -17 | 0 | 0 | 60 | 27 | 29 | 31* | 7 | 54 | 57
CC(C)(C)N1C(=O)[C@H]2[C@@H](c3ccc(Br)cc3)N3C(=O)N(c4cccc(Br)c4)C(=O)[C@@]3(Cc3ccccc3)[C@H]2C1=O | 8 | 2 | 1 | nt | -20 | 23 | nt | nt | nt | nt | nt
Cc1ccc(NC(=O)C2CCN(S(=O)(=O)c3ccc(N4CCCC4=O)cc3)CC2)cc1Cl | 81* | 6 | -4 | -4 | 107* | 24 | 84* | 41* | 8 | 99* | 91*
CC(=O)c1cn(CCOc2ccccc2C)c2ccccc12 | 65* | 25 | 2 | 4 | 70* | 40 | 56* | 25 | 30* | 94* | 79*

High-throughput results: PubChem, several laboratories
